Reference: ChEMBL document CHEMBL1275586, “Phenotypic susceptibility to bevirimat in isolates from HIV-1-infected patients without prior exposure to bevirimat” (Antimicrob Agents Chemother, 2010)

Legend:
[1] = system: Human immunodeficiency virus 1; experiment: Antiviral activity against Human immunodeficiency virus 1 isolate 22 harboring Gag-capsid V215L, H219Q, I223V, N252S, P255A, L268M and A340G mutant gene and Protease L19I, E35D, M36I, S37N, L63P, V77I and I93L mutant gene infected in human MT-2 cells by XTT-assay relative to wild-type; assay type: functional, MT2
Method in brief: (§1)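 Patient Gag-protease (SfoI-XmaI) fragments were ligated into the pXXLAI backbone, with colonies pooled to keep quasispecies. Virus came from 293T transfection, harvested at 2 days. MT-2 infection at 37°C used an input giving XTT signal-to-noise of 2.5–4.0 (≈MOI 0.001). Cells at ≈17,000/well with drug dilutions, 5 days, 37°C; XTT 1 h, A450–650. EC50 from % cell death; fold change vs wild-type LAI.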

[2] = system: Human immunodeficiency virus 1; experiment: Antiviral activity against Human immunodeficiency virus 1 isolate 28 harboring Gag-capsid I138M mutant gene and protease L10I, I13V, L23I, L33F, S37N, M46I, I54V, K55R, R57K, Q58E, D60E, I62V, L63P, A71I, I72V, L76V, V77I, V82A, I84V, I85V, L89M, L90M and I93L mutant gene infected in human MT-2 cells by XTT-assay relative to wild-type; assay type: functional, MT2; method in brief: as §1
[3] = system: Human immunodeficiency virus 1; experiment: Antiviral activity against Human immunodeficiency virus 1 isolate 5 harboring Gag-capsid I138M, V159I, T280V and S310T mutant gene and protease I13V, D30N, L33I, E35D, M36I, S37N, M46I/L, I54V, I62V, L63P, I66M/I, A71N/T, I72T/I, V82L/V, N88D, L90M and I93L/I mutant gene infected in human MT-2 cells by XTT-assay relative to wild-type; assay type: functional, MT2; method in brief: as §1
[4] = system: Human immunodeficiency virus 1; experiment: Antiviral activity against Human immunodeficiency virus 1 isolate 9 harboring Gag-capsid I138L, A146S, I147L, V215L, N252H, T280A, A340G and E345D mutant gene and protease L10I, I13V, K20M, L33V, M36I, S37N, I54V, R57K, I62V, L63P, I66L, A71V, G73S, P79A, I84V and L90M mutant gene infected in human MT-2 cells by XTT-assay relative to wild-type; assay type: functional, MT2; method in brief: as §1
[5] = system: Human immunodeficiency virus 1; experiment: Antiviral activity against Human immunodeficiency virus 1 isolate 27 harboring Gag-capsid I138L, S173T/S, V215L, L268M, R275K/R, T280V, S310T, E319D and G357S and protease L10I, I15V, L19V, V32I, L33F, M46I, I54V, K55R, R57K, L63P, C67F, H69Q, A71V, G73C/G, V82A, L90M and Q92K mutant gene and deletion at A341 in Gag- capsid infected in human MT-2 cells by XTT-assay relative to wild-type; assay type: functional, MT2; method in brief: as §1
[6] = system: Human immunodeficiency virus 1; experiment: Antiviral activity against Human immunodeficiency virus 1 isolate 1 harboring Gag-capsid I138L, V159I, E203D, V215L, I223V, T280V, E312D and V323I mutant gene and protease L10I, K20R, M36I, S37N, G48V, I54M, I62V, L63P, A71V, I72V, V82A, I84V, L90M and I93L/I mutant gene infected in human MT-2 cells by XTT-assay relative to wild-type; assay type: functional, MT2; method in brief: as §1
[7] = system: Human immunodeficiency virus 1; experiment: Antiviral activity against Human immunodeficiency virus 1 isolate 6 harboring Gag-capsid I138L and V215L mutant gene and protease L10I, S37N, M46L, G48V, R57K, L63P, I66F, A71V, V82T and I84V mutant gene infected in human MT-2 cells by XTT-assay relative to wild-type; assay type: functional, MT2; method in brief: as §1
[8] = system: Human immunodeficiency virus 1; experiment: Antiviral activity against Human immunodeficiency virus 1 isolate 33 harboring Gag-capsid I138L, V215L, V218P, H219Q, I223V, M228I, G248T, N252S, N253T, I256M, E312D and A326S mutant gene and protease T12S/T, I13V/I, I15V, L19I, S37T, L63V/A/P/L and I72V/I mutant gene infected in human MT-2 cells by XTT-assay relative to wild-type; assay type: functional, MT2; method in brief: as §1
[9] = system: Human immunodeficiency virus 1; experiment: Antiviral activity against Human immunodeficiency virus 1 isolate 24 harboring Gag-capsid I138L, V159I, V215L, I223A, T239S, N252S, T280V, R286K, S310T and V362I mutant gene and protease L10V, I13V, I15V, K20R, D30N, V32I, L33F, E35D, M36I, S37N, K43T, M46I, I47V, F53L, I54L, I62V, L63P, I66F, A71V, T74S, V82A, N88D, L89V, L90M and I93V mutant gene infected in human MT-2 cells by XTT-assay …; assay type: functional, MT2
[10] = system: Human immunodeficiency virus 1; experiment: Antiviral activity against Human immunodeficiency virus 1 isolate 2 harboring Gag-capsid A146P, S173A, V215L, H219P, E230D, N252S, R264K, L268M and A340G mutant gene and protease L10I, I15V, K20R, M36I, S37N, M46I, L63P, T80A, V82A, N83H, I84V, I85T and L90M mutant gene infected in human MT-2 cells by XTT-assay relative to wild-type; assay type: functional, MT2; method in brief: as §1
[11] = system: Human immunodeficiency virus 1; experiment: Antiviral activity against Human immunodeficiency virus 1 isolate 29 harboring Gag-capsid I138M, A146P, R286K, T303V and A326S mutant gene and protease L10F, I13V, V32I, M36L, S37N, L38W, P39Q, M46I, I47V, I50V, I62V, L63P, A71I, I72V and V82A mutant gene infected in human MT-2 cells by XTT-assay relative to wild-type; assay type: functional, MT2; method in brief: as §1
[12] = system: Human immunodeficiency virus 1; experiment: Antiviral activity against antiretroviral-pretreated Human immunodeficiency virus 1 isolate 12 harboring Gag-capsid G357S and V362I mutant gene infected in human MT-2 cells by XTT assay relative to wild-type; assay type: functional, MT2
Method in brief: (§2)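 Patient-derived Gag fragments were pooled as bacterial colonies to keep quasispecies diversity and ligated into the pXXLAI (HIV-1 LAI) backbone. Virus was made by transfecting 293T cells and harvesting supernatant 2 days later. MT-2 cells were infected at 37°C with an inoculum titrated to give an XTT signal-to-noise of 2.5–4.0. Cells were plated into drug dilutions, incubated 5 days at 37°C, and read by XTT absorbance (450−650 nm). EC50 was taken from percent cell death and expressed as fold change versus wild-type LAI.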

[13] = system: Human immunodeficiency virus 1; experiment: Antiviral activity against Human immunodeficiency virus 1 isolate 32 harboring Gag-SP1 V370I and N372G mutant gene infected in human MT-2 cells by XTT assay relative to wild-type; assay type: functional, MT2; method in brief: as §1
[14] = system: Human immunodeficiency virus 1; experiment: Antiviral activity against antiretroviral-pretreated PI-resistant Human immunodeficiency virus 1 isolate 28 infected in human MT-2 cells by XTT assay relative to wild-type; assay type: functional, MT2; method in brief: as §2
[15] = system: Human immunodeficiency virus 1; experiment: Antiviral activity against Human immunodeficiency virus 1 isolate 37 harboring Gag-capsid G357S mutant gene and Gag-SP1 I376V mutant gene infected in human MT-2 cells by XTT assay relative to wild-type; assay type: functional, MT2; method in brief: as §1
[16] = system: Human immunodeficiency virus 1; experiment: Antiviral activity against antiretroviral-pretreated PI-resistant Human immunodeficiency virus 1 isolate 9 harboring Gag-SP1 T375N and I376V mutant gene infected in human MT-2 cells by XTT assay relative to wild-type; assay type: functional, MT2; method in brief: as §2
[17] = system: Human immunodeficiency virus 1; experiment: Antiviral activity against Human immunodeficiency virus 1 isolate 30 infected in human MT-2 cells by XTT assay relative to wild-type; assay type: functional, MT2
[18] = system: Human immunodeficiency virus 1; experiment: Antiviral activity against antiretroviral-pretreated PI-resistant Human immunodeficiency virus 1 isolate 1 harboring Gag-Sp-1 S368C, V370A and A374N mutant gene deletion at T371 in Gag-SP-1 infected in human MT-2 cells by XTT assay relative to wild-type; assay type: functional, MT2; method in brief: as §2
[19] = system: Human immunodeficiency virus 1; experiment: Antiviral activity against antiretroviral-pretreated PI-resistant Human immunodeficiency virus 1 isolate 23 harboring Gag-capsid G357S and V362I mutant gene, Gag-SP-1 V370A and T375A mutant gene and deletion at T371 in Gag-SP-1 infected in human MT-2 cells by XTT assay relative to wild-type; assay type: functional, MT2; method in brief: as §2
[20] = system: Human immunodeficiency virus 1; experiment: Antiviral activity against Human immunodeficiency virus 1 isolate 29 harboring Gag-capsid I138M, A146P, R286K and A326S mutant gene and protease L10F, I13V, V32I, M36L, S37N, M46I, I47V, I62V, L63P, A71I, I72V and V82A mutant gene infected in human MT-2 cells by XTT-assay relative to wild-type; assay type: functional, MT2; method in brief: as §1
[21] = system: Human immunodeficiency virus 1; experiment: Antiviral activity against Human immunodeficiency virus 1 isolate 6 harboring Gag-SP-1 V370, S373 and A374 mutant infected in human MT-2 cells by XTT-assay relative to wild-type; assay type: functional, MT2; method in brief: as §1
[22] = system: Human immunodeficiency virus 1; experiment: Antiviral activity against antiretroviral-pretreated Human immunodeficiency virus 1 isolate 22 infected in human MT-2 cells by XTT assay relative to wild-type; assay type: functional, MT2; method in brief: as §2
[23] = system: Human immunodeficiency virus 1; experiment: Antiviral activity against antiretroviral-pretreated PI-resistant Human immunodeficiency virus 1 isolate 2 harboring Gag-SP-1 S373A, A374G and T375A mutant gene infected in human MT-2 cells by XTT assay relative to wild-type

Row | SMILES | fold change (FC) [1] | fold change (FC) [2] | fold change (FC) [3] | fold change (FC) [4] | fold change (FC) [5] | fold change (FC) [6] | fold change (FC) [7] | fold change (FC) [8] | fold change (FC) [9] | fold change (FC) [10] | fold change (FC) [11] | other results
1 | COC(=O)N[C@H](C(=O)N[C@@H](Cc1ccccc1)[C@@H](O)CN(Cc1ccc(-c2ccccn2)cc1)NC(=O)[C@@H](NC(=O)OC)C(C)(C)C)C(C)(C)C [ATAZANAVIR] | 1.3 | 14.4 | 63.2 | 44.4 | 52.1 | 62.9 | 29.2 | 1.8 | 590 | 10.7 | 3.2 | –
2 | C=C(C)[C@@H]1CC[C@]2(C(=O)O)CC[C@]3(C)[C@H](CC[C@@H]4[C@@]5(C)CC[C@H](OC(=O)CC(C)(C)C(=O)O)C(C)(C)[C@@H]5CC[C@]43C)[C@@H]12 [BEVIRIMAT] | – | – | – | – | – | – | – | – | – | – | – | fold change (FC) [12]: >100; fold change (FC) [13]: 0.9; fold change (FC) [14]: 1.3; fold change (FC) [15]: 4.6; fold change (FC) [16]: 4.7; fold change (FC) [17]: 5.2; fold change (FC) [18]: >100; fold change (FC) [19]: >100; fold change (FC) [20]: >100; fold change (FC) [21]: 0.4; fold change (FC) [22]: 0.7; fold change (FC) [23]: >100
3 | Cc1cccc(C)c1OCC(=O)N[C@@H](Cc1ccccc1)[C@@H](O)C[C@H](Cc1ccccc1)NC(=O)[C@H](C(C)C)N1CCCNC1=O [LOPINAVIR] | 0.9 | 99.3 | 12.1 | 16.5 | 29.2 | 22.1 | 3.4 | 1.6 | 69 | 15.5 | 89.3 | –
